Assay results taken from PubChem BioAssay.
Activity calls are given as the source filed them.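 How the source made its calls, unless noted: active means fluorescence slope after compound addition differing from the mean of all tested samples at 99.7% confidence, mostly higher but some lower; inactive means the rest.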

Tests used:
[1] = inhibitors of TNFa-induced NFkB p65 translocation, primary screen, imaging, HUVEC, MLSMR starter and 10KST1 sets (AID 438;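 active means inhibition above 20% together with a positive visual image hit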;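 further: compound added about 3h40 before a 20 min TNFalpha stimulation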;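 on inhibition: signal is the nuclear over cytoplasmic p65 intensity ratio per well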); settings: HUVEC TNFa-induced p65 nuclear translocation; cell count: measured here: nuclei count (cytotoxicity indicator), at 2.08 µM; inhibition: at 2 µM, stronger effect = higher value, 0% TNFa-plus-vehicle, 100% no-TNFa wells
[2] = endothelial E-selectin expression blockers – imaging, HUVEC, immunofluorescence, MLSMR starter and 10KST1 sets, primary screen (AID 487;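 active means visually confirmed hit in the image check and inhibition above 20%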;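 on inhibition: signal is fraction of cell area covered by stained E-selectin grains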;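 on nuclei count: 100% = median nuclei count of all wells on the same plate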); settings: HUVEC TNFalpha-induced E-selectin immunofluorescence imaging, at 2 µM; inhibition: stronger effect = higher value; nuclei count: measured here: cell number, toxicity
[3] = Primary imaging screen for DUSP6 inhibitors that restore phospho-Erk in transfected HeLa cells, chemical complementation (AID 609;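 active means compounds giving at least 50% inhibition in the cell-based MKP-3 phosphatase rescue imaging test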;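 on inhibition: phospho-Erk level distribution per well compared with pooled transfected vehicle control wells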); settings: HeLa MKP-3 transfected, phospho-Erk imaging KS statistic, at 10 µM, cells stimulated with TPA for 15 min
[4] = target: Dual specificity protein phosphatase 6 (Homo sapiens) (UniProt Q16828); assay: as above; settings: HeLa MKP-3 transfected, phospho-Erk imaging KS statistic; at 10 µM; stronger effect = higher value; cells stimulated with TPA for 15 min
[5] = target: Voltage-gated potassium channel subunit beta-2 (Rattus norvegicus) (UniProt P62483); assay: inhibitors of rat Kvbeta2 reductase activity – biochemical, NADPH fluorescence, primary screen (AID 622;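 active means fluorescence slope higher than the sample average by over 3 SD, cut at about -0.22 in these data, passing the limit was not always enough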;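 further: slope of raw intensity against log time taken from 70 to 1610 s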); settings: recombinant KvBeta, 4-cyanobenzaldehyde reduction, at 10 µM, stronger effect = higher value
[6] = target: Voltage-gated potassium channel subunit beta-2 (Rattus norvegicus) (UniProt P62483); assay: enhancers of rat Kvbeta2 NADPH turnover – biochemical, NADPH fluorescence, primary screen (AID 623;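 active means NADPH fluorescence slope more negative than the mean of all samples by about 3 SD, 99.7% confidence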;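 further: fluorescence intensity change per second fitted from 20 to 320 s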); settings: Recombinant KvBeta, NADPH fluorescence decrease slope, 10 min; at 10 µM; stronger effect = lower value
[7] = target: Muscarinic acetylcholine receptor M4 (Homo sapiens) (UniProt P08173); assay: M4-linked GIRK flux change, two-sided – cell-based, HEK293 M4/GIRK, thallium flux, BTC-AM, M4 allosteric agonist project, primary screen (AID 625); settings: at 10 µM, actives lie on both sides;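 further: thallium influx through GIRK channels coupled to M4 in HEK293 cells with BTC-AM dye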
In short: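 assay system = HEK293 cells with M4 receptor and GIRK channels | medium = pH 7.3 thallium assay buffer | doses = 10 µM final, single point | timing = cells overnight at 37 °C, BTC-AM loading 1 h, reads 2 min total | signal = BTC-AM fluorescence, 1 Hz kinetic reads | read-out = post-addition slope, 15–24 s, of baseline-normalized fluorescence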

[8] = inhibitors of larval lipid processing in zebrafish, primary screen, whole organism, PED6 fluorescence, gall bladder and intestine (AID 686;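 active means a full or partial loss of lipid-probe fluorescence in the fish gall bladder, intestine or both, judged by eye; inactive means no fluorescence loss, or compound toxic to the fish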;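 further: larvae 5 to 7 days old with five fish per well; signal comes from phospholipase A2 cleavage of quenched PED6 carried via bile; overnight exposure to compound and PED6 before scoring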); settings: Zebrafish larvae PED6 lipid processing, fluorescence scoring; screened at 20 µM (by protocol)
In short: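 Also added: quenched phospholipase substrate PED6, 100 nM final, ingested by larvae; System: zebrafish larvae, 5-7 d; Quantity: 5 larvae per well; Compound: 20 µM single dose; Schedule: overnight compound and PED6 incubation; Read-out: visual per-well fluorescence inhibition score; Measured by: By-eye fluorescence microscopy; Medium: E3.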

[9] = loss of swimming-algae plug formation – whole organism, Chlamydomonas reinhardtii, WT vs cilia-less mutant, absorbance, 96-well, primary screen (AID 463189;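 active means inhibition at or above 50% relative to wild type and mutant plate controls; inactive means inhibition below 50%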;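 further: 0% = wild type cc124 cells in DMSO and 100% = ciliumless bld1 mutant cells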); settings: Chlamydomonas reinhardtii gravitaxis, OD600 absorbance, 2 days; at 10 µM; stronger effect = higher value
[10] = measured here: cell density z-score
[11] = measured here: nuclear c-Myc green intensity z-score
[12] = measured here: nuclear pErk red intensity z-score, stronger effect = higher value

Chain of Muscarinic acetylcholine receptor M4 (Homo sapiens) (P08173 whole entry, looked up): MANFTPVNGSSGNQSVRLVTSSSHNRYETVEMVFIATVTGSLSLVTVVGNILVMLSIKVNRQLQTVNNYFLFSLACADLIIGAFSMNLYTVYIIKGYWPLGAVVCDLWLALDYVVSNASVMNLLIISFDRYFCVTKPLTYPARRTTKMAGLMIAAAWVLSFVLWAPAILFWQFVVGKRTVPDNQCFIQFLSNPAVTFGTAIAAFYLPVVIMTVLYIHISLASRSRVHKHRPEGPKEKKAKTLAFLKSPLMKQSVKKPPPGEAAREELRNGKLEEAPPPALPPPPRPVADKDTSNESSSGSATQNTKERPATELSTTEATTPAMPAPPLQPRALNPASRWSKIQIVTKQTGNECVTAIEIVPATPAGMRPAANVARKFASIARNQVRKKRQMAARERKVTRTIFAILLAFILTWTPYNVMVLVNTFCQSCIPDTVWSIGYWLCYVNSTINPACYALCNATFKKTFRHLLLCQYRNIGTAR
Chain of Voltage-gated potassium channel subunit beta-2 (Rattus norvegicus) (P62483 whole entry, looked up): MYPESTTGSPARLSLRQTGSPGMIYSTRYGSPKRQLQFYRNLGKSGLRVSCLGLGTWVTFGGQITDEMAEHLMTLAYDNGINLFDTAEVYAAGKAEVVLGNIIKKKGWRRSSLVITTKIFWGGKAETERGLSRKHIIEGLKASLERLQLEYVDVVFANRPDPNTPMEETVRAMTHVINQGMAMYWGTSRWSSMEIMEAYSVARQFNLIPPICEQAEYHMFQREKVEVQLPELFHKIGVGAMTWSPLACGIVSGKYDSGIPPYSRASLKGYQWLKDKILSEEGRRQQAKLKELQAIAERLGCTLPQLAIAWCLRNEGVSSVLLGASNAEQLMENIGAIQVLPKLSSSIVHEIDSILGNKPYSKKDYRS
Chain of Dual specificity protein phosphatase 6 (Homo sapiens) (Q16828 whole entry, looked up): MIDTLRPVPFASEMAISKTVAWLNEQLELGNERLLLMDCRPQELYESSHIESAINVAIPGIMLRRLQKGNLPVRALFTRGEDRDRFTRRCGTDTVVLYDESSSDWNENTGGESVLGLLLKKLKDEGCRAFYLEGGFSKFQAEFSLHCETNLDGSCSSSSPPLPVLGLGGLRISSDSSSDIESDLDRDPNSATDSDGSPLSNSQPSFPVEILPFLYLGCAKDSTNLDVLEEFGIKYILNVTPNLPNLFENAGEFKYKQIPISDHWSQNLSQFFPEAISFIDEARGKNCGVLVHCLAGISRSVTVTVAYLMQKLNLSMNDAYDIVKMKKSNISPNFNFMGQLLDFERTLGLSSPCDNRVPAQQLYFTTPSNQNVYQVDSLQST

Row | Compound | cell count [1] | inhibition [1] | inhibition [2] | nuclei count [2] | z-score [3, 10] | z-score [3, 11] | z-score [3, 12] | inhibition [4] | fluorescence slope [5] | NADPH fluorescence slope [6] | fluorescence slope [7] | outcome [8] | inhibition [9]
1 | CCN(CC)c1nc(C)c2c(c1C#N)CC(C)(C)OC2 | 491 | -5.9% (inactive) | -142% (inactive) | 118% | -2.08 | 0.916 | -0.636 | 13.4% (inactive) | -0.462 (inactive) | -1.1e-05 (inactive) | 0.00447 (inactive) | inactive | -9.09% (inactive)
2 | COC(=O)CC(=O)Cc1nc(N)nc(Nc2ccc(C)c(C)c2)n1 | 628 | 1.8% (inactive) | -16.8% (inactive) | 133% | 0.15 | 0.484 | 0.858 | -0.233% (inactive) | -0.442 (inactive) | -3e-05 (inactive) | 0.00526 (inactive) | inactive | 1.81% (inactive)
3 | N#CC(C#N)C(c1ccsc1)c1c(-c2ccccc2)[nH][nH]c1=O (stereo not given) | 712 | -0.5% (inactive) | -88.8% (inactive) | 169% | 0.118 | -0.0424 | 0.886 | -4.27% (inactive) | -0.495 (inactive) | -6.9e-05 (inactive) | 0.00622 (inactive) | inactive | 3.19% (inactive)
4 | COc1cccc(C(=O)N2CCN(Cc3ccccn3)CC2)c1OC | 503 | -5.7% (inactive) | -70.6% (inactive) | 158% | -2.51 | 0.355 | 0.989 | -12.3% (inactive) | -0.466 (inactive) | -5.6e-05 (inactive) | 0.00645 (inactive) | inactive | 1.71% (inactive)
5 | COc1ccc2[nH]cc(C(=O)CN(C)CCc3ccc(OC)c(OC)c3)c2c1 | 516 | -15.4% (inactive) | -59.5% (inactive) | 137% | 0.922 | -0.876 | 1.1 | -14.6% (inactive) | -0.476 (inactive) | -7.3e-05 (inactive) | 0.00394 (inactive) | inactive | -1.18% (inactive)
6 | CCNC(=O)COn1c(SCC(=O)NCC)nc2ccccc2c1=O | 763 | 2.9% (inactive) | 10% (inactive) | 174% | 0.564 | 0.056 | 0.704 | -4.7% (inactive) | -0.443 (inactive) | -4.1e-05 (inactive) | 0.00588 (inactive) | inactive | -4.94% (inactive)
7 | c1ccc2c(c1)[nH]c1c(N3CCSCC3)ncnc12 | 567 | -4.6% (inactive) | -117% (inactive) | 193% | 0.216 | -0.97 | -0.889 | -4.59% (inactive) | -0.358 (inactive) | -3.7e-06 (inactive) | 0.00494 (inactive) | inactive | 14.6% (inactive)
8 | O=C(O)CCc1nn2cc(-c3ccccc3)nc2[nH]c1=O | 580 | 3% (inactive) | -147% (inactive) | 170% | 0.555 | -0.659 | -0.476 | -7.93% (inactive) | -0.00517 (active) | 2.1e-06 (inactive) | 0.00553 (inactive) | inactive | -5.8% (inactive)
9 | CCCCOC(=O)CSC1=C(C#N)C(c2ccc3c(c2)OCO3)CC(=O)N1 (stereo not given) | 650 | -12.5% (inactive) | -163% (inactive) | 155% | 1.99 | 0.113 | -0.175 | 8.31% (inactive) | -0.5 (inactive) | -8.3e-05 (inactive) | 0.00598 (inactive) | inactive | 4.75% (inactive)
10 | c1ccc(-n2c(Cc3cccnc3)nc3cnccc32)cc1 | 581 | -2.4% (inactive) | 48.6% (inactive) | 107% | -0.422 | -1.1 | -1.28 | -6.48% (inactive) | -0.468 (inactive) | -5.8e-05 (inactive) | 0.00562 (inactive) | inactive | 1.93% (inactive)
11 | Cn1ncc2nc[nH]c(=O)c21 | 709 | 2% (inactive) | -49.9% (inactive) | 110% | -0.739 | -0.543 | 1.26 | 5.95% (inactive) | -0.579 (inactive) | -3.5e-05 (inactive) | 0.006 (inactive) | inactive | 30.9% (inactive)
12 | CCOC(=O)C1=C(N)n2c(s/c(=C\c3ccco3)c2=O)=C(C(=O)OC(C)C)C1c1ccco1 (stereo not given) | 383 | -7.4% (inactive) | -126% (inactive) | 166% | 0.588 | -1.67 | 1.18 | -4.59% (inactive) | -0.46 (inactive) | -7.4e-05 (inactive) | 0.00444 (inactive) | inactive | 27.2% (inactive)
13 | Cc1ccc(-c2nn(CCC(=O)NCC3CCCO3)c(=O)c3ccccc23)cc1 (stereo not given) | 465 | -2.6% (inactive) | -99.3% (inactive) | 155% | -0.415 | 0.704 | -0.137 | -7.28% (inactive) | -0.422 (inactive) | -5.3e-05 (inactive) | 0.0051 (inactive) | inactive | -0.115% (inactive)
14 | Cc1cccn2c(=O)c3cc(C(N)=S)c(=N)n(CCCOC(C)C)c3nc12 | 637 | -5.4% (inactive) | -92.7% (inactive) | 153% | 1.81 | -0.956 | -1.49 | 12.7% (inactive) | -0.447 (inactive) | -3.3e-05 (inactive) | 0.00286 (inactive) | inactive | 145% (active)
15 | CCCCOc1ccc(C(=O)NCC(=O)NCC(=O)OCC)cc1 | 357 | -8.2% (inactive) | -101% (inactive) | 108% | -0.206 | 0.434 | -0.573 | -6.59% (inactive) | -0.49 (inactive) | 4.9e-06 (inactive) | 0.00496 (inactive) | inactive | -13.2% (inactive)
16 | CCOc1cccc(N2C(=O)CC(N(CCc3ccc(OC)c(OC)c3)C(=O)CC)C2=O)c1 (stereo not given) | 586 | -0.6% (inactive) | 2.4% (inactive) | 120% | -0.772 | 0.365 | -1.41 | -7.67% (inactive) | -0.453 (inactive) | -1.2e-05 (inactive) | 0.00547 (inactive) | inactive | -0.122% (inactive)
17 | O=c1cc(O)nc2n1CCCS2 | 698 | 0.1% (inactive) | 56.2% (inactive) | 144% | 1.6 | 0.755 | 0.757 | -9.53% (inactive) | -0.418 (inactive) | -5.5e-05 (inactive) | 0.00444 (inactive) | inactive | 0.661% (inactive)
18 | Cc1cccc(NC(=O)c2c(C)cc(=O)oc2C)n1 | 522 | -1.7% (inactive) | 26.4% (inactive) | 170% | 0.944 | 0.403 | -0.669 | 7.93% (inactive) | -0.374 (inactive) | -3.7e-05 (inactive) | 0.00509 (inactive) | inactive | -9.96% (inactive)
19 | Cc1ccc(S(=O)(=O)/C(C#N)=C/c2c(N3CCN(C)CC3)nc3ccccn3c2=O)cc1 | 484 | 6.4% (inactive) | -211% (inactive) | 173% | 0.277 | -0.883 | 0.543 | 1.04% (inactive) | -0.454 (inactive) | -5.5e-05 (inactive) | 0.0048 (inactive) | inactive | -9.76% (inactive)
20 | Cc1cc2ccccc2cc(C)c1=O | 388 | -6.2% (inactive) | -120% (inactive) | 168% | 1.48 | 0.00969 | -1.01 | -0.584% (inactive) | -0.453 (inactive) | -9e-05 (inactive) | 0.00444 (inactive) | inactive | -12% (inactive)
